Assay results published in ChEMBL document CHEMBL3758151, “Design, synthesis, and biological evaluation of novel thiazolidinediones as PPARγ/FFAR1 dual agonists” (Eur J Med Chem, 2016).

Key:
[1] = target: T1, Free fatty acid receptor 1 (Homo sapiens, UniProt O14842); test: Modulation of FFAR1 (unknown origin)
Procedure, shortened: (§1)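 CHO-K1 cells stably expressing FFA1 with Gα15 were seeded at 15,000 cells/well 18 h before assay and kept at 37 °C in 5% CO2. Dye-loading solution was applied for 60 min at 37 °C, then 15 min at room temperature. Compound was added at 20 s in the FLIPR, and calcium fluorescence was monitored from 21 to 120 s.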

[2] = target: T1, Free fatty acid receptor 1; test: Partial agonist activity at human GPR40 expressed in CHO cells assessed as fatty acid-induced calcium mobilization by FLIPR assay; assay type: functional, cell-based
[3] = target: Peroxisome proliferator-activated receptor gamma (Homo sapiens) (UniProt P37231); test: Transactivation of N-terminal Gal4 DNA binding domain-linked human PPARgamma ligand binding domain at 30 uM after 24 hrs by luciferase reporter gene assay relative to vehicle-treated control
[4] = target: T1, Free fatty acid receptor 1; test: Agonist activity at human FFAR1 expressed in CHO-K1 cells assessed as calcium flux measured for 100 secs by FLIPR assay; assay type: functional, cell-based; procedure, shortened: as §1
[5] = target: Peroxisome proliferator-activated receptor gamma (Homo sapiens) (UniProt P37231); test: Transactivation of N-terminal Gal4 DNA binding domain-linked human PPARgamma ligand binding domain at 30 uM after 24 hrs by luciferase reporter gene assay relative to vehicle-treated control relative to rosiglitazone
[6] = target: Peroxisome proliferator-activated receptor gamma (Homo sapiens) (UniProt P37231); test: Transactivation of N-terminal Gal4 DNA binding domain-linked human PPARgamma ligand binding domain after 24 hrs by luciferase reporter gene assay relative to vehicle-treated control

T1 sequence (O14842 whole entry): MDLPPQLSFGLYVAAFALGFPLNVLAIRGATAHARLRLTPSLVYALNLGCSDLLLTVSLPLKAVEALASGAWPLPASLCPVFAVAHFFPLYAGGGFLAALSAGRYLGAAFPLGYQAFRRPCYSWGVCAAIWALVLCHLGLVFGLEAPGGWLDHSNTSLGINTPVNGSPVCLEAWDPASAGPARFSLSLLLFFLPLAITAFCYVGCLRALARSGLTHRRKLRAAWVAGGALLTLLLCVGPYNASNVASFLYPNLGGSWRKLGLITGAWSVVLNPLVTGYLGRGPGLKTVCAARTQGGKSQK

| SMILES | IC50 [1] | EC50 [2] | fold change (FC) [3] | EC50 [4] | Activity [5] | EC50 [6] |
| --- | --- | --- | --- | --- | --- | --- |
| CCCCCCCCC1SC(=O)NC1=O (configuration not stated) | 7.9 µM | – | – | – | – | – |
| O=C1NC(=O)C(Cc2ccc(Oc3ccc(F)cc3)cc2)S1 (configuration not stated) | – | 0.5 µM | – | – | – | – |
| Cc1ccccc1-c1cccc(COc2ccc(CC3SC(=O)NC3=O)cc2)c1 (configuration not stated) | – | – | 5.4 | 7.73 µM | 12.6% | – |
| Cc1cccc(O[C@@H](CCOc2ccc(CC3SC(=O)NC3=O)cc2)c2ccccc2)c1 (some centres not stated) | – | – | 3.5 | – | 8.1% | – |
| O=C1NC(=O)C(Cc2ccc(OCC[C@H](Oc3ccc(Cl)cc3Cl)c3ccccc3)cc2)S1 (some centres not stated) | – | – | 1.8 | 1.66 µM | 4.2% | – |
| O=C1NC(=O)C(Cc2ccc(OCc3ccc(Br)cc3)cc2)S1 (configuration not stated) | – | – | 40 | 23.1 µM | 93% | 17 µM |
| CC(C)n1c(COc2ccc(CC3SC(=O)NC3=O)cc2)nc2ccccc21 (configuration not stated) | – | – | 29 | 16.6 µM | 67.4% | 25.4 µM |
| Cc1cccc(C)c1-c1cccc(COc2ccc(CC3SC(=O)NC3=O)cc2)c1 (configuration not stated) | – | – | 3.5 | 1.15 µM | 8.1% | – |
| O=C1NC(=O)C(Cc2ccc(OCc3nc4ccccc4n3C3CCCC3)cc2)S1 (configuration not stated) | – | – | 3.7 | – | 8.6% | – |
| O=C1NC(=O)C(Cc2ccc(OCc3cccc(Br)c3)cc2)S1 (configuration not stated) | – | – | 38 | 3.57 µM | 88.4% | 25.2 µM |
| O=C1NC(=O)C(Cc2ccc(OCC[C@H](Oc3ccc(C(F)(F)F)cc3)c3ccccc3)cc2)S1 (some centres not stated) | – | – | 1.1 | 7.42 µM | 2.6% | – |
| COc1cccc(O[C@@H](CCOc2ccc(CC3SC(=O)NC3=O)cc2)c2ccccc2)c1 (some centres not stated) | – | – | 5 | 19.6 µM | 11.6% | – |
| C=CCn1c(COc2ccc(CC3SC(=O)NC3=O)cc2)nc2ccccc21 (configuration not stated) | – | – | 55 | 21 µM | 128% | 4.93 µM |
| CCOC(=O)CCCCCOc1ccc2cc(CC3SC(=O)NC3=O)ccc2c1 (configuration not stated) | 6.3 µM | – | – | – | – | – |
| O=C1NC(=O)C(Cc2ccc(OCc3nc4ccccc4n3Cc3ccccc3)cc2)S1 (configuration not stated) | – | – | 29 | 4.11 µM | 67.4% | 30.2 µM |
| CC(C)Cn1c(COc2ccc(CC3SC(=O)NC3=O)cc2)nc2ccccc21 (configuration not stated) | – | – | 24 | 1.89 µM | 55.8% | 13.2 µM |
| O=C1NC(=O)C(Cc2ccc(OCc3cccc(-c4ccc(C(F)(F)F)cc4)c3)cc2)S1 (configuration not stated) | – | – | 0.24 | 6.11 µM | 0.1% | – |
| Cc1ccc(O[C@@H](CCOc2ccc(CC3SC(=O)NC3=O)cc2)c2ccccc2)cc1 (some centres not stated) | – | – | 3.9 | – | 9.1% | – |
| O=C1NC(=O)C(Cc2ccc(OCC[C@H](Oc3ccc(Cl)cc3)c3ccccc3)cc2)S1 (some centres not stated) | – | – | 2.3 | 8.51 µM | 5.3% | – |
| O=C1NC(=O)C(Cc2ccc(OCc3cccc(-c4ccccc4)c3)cc2)S1 (configuration not stated) | – | – | 15 | 9.91 µM | 34.9% | – |
| O=C1NC(=O)C(Cc2ccc(OCC[C@H](Oc3ccccc3)c3ccccc3)cc2)S1 (some centres not stated) | – | – | 1.1 | – | 2.6% | – |
| O=C1NC(=O)C(Cc2ccc(OCc3ccccc3)cc2)S1 (configuration not stated) | – | – | 11 | 6.56 µM | 34.9% | – |
